Source: ChEMBL document CHEMBL1143326, “Single-step high-yield radiosynthesis and evaluation of a sensitive 18F-labeled ligand for imaging brain peripheral benzodiazepine receptors with PET” (J Med Chem, 2009)

Tests used:
[1] = Distribution coefficient, log D at pH 7.4; type: physicochemical; conditions: octanol/water
Outline: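 Radioligand partitioned between n-octanol and sodium phosphate buffer (0.15 M, pH 7.4); LogD taken as log of the distribution coefficient; n = 6.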

Translocator protein [2] = target: Translocator protein (Rattus norvegicus, UniProt P16257); test: Displacement of [3H]PK11195 from rat PBR receptor
Translocator protein [3] = target: Translocator protein (Homo sapiens, UniProt P30536); test: Displacement of [3H]PK11195 from human PBR receptor
Outline: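 Competition binding against [3H]PK 11195 in human brain tissue (mitochondrial fraction of brain homogenate). The tissue came from the NIMH Clinical Brain Disorders Branch. Affinity is expressed as Ki.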

[4] = Displacement of [3H]PK11195 from monkey PBR receptor; parameters: species or system Macaca mulatta
Blood [5] = test: Drug level in rat blood assessed as standard uptake value at 74.6 uCi, iv after 30 mins; type: ADME, organism-based; conditions: in vivo, 0.5 h
Brain [6] = test: Stability in rat brain assessed as conversion into polar radiometabolites at 10 uCi after 30 mins; type: ADME, tissue-based; conditions: 0.5 h
Outline: (§1)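 Radioligand incubated for 30 min with rat brain homogenate or rat whole blood; conversion to polar species eluting at the solvent front measured by reverse-phase radio-HPLC.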

[7] = Stability in rat whole blood assessed as conversion into polar radiometabolites at 10 uCi after 30 mins; type: ADME, tissue-based; conditions: 0.5 h; outline: as §1
Brain [8] = test: Drug level in rat brain assessed as standard uptake value at 74.6 uCi, iv after 30 mins; type: ADME, organism-based; conditions: in vivo, 0.5 h
Plasma [9] = test: Drug level in rat plasma assessed generation of polar radiometabolites as at 74.6 uCi, iv after 30 mins; type: ADME, organism-based; conditions: in vivo, 0.5 h
Brain [10] = test: Drug level in rat brain assessed generation of polar radiometabolites as at 74.6 uCi, iv after 30 mins; type: ADME, organism-based; conditions: in vivo, 0.5 h
Plasma [11] = test: Drug level in rat plasma assessed as standard uptake value at 74.6 uCi, iv after 30 mins; type: ADME, organism-based; conditions: in vivo, 0.5 h
Brain [12] = test: Drug level in rhesus monkey brain assessed as standard uptake value in choroid plexus of fourth ventricle at 2.76 to 5.8 mCi, iv; type: ADME, organism-based, Macaca mulatta; conditions: in vivo
Outline: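 Male rhesus monkeys (11–15 kg) anaesthetised with ketamine, then 1.6% isoflurane. Bolus i.v. radioligand (2.76–5.80 mCi; 0.068–0.276 μg/kg) given; PET for up to 300 min, co-registered with T1 MRI. Regional radioactivity expressed as %SUV; n = 4.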

[13] = Stability in rhesus monkey plasma assessed as unchanged drug level after 45 mins by HPLC; type: ADME, cell-free, Macaca mulatta; conditions: read-out: Stability
Outline: (§2)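 Radioligand incubated for at least 45 min at room temperature in monkey whole blood or plasma. Sample mixed with acetonitrile and centrifuged; supernatant analysed by reverse-phase radio-HPLC.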

[14] = Drug level in rat brain assessed as drug recovery into acetonitrile analytes at >1.39 Ci/umol, iv after 60 mins; type: ADME, organism-based; conditions: read-out: Drug uptake
[15] = Drug level in rat urine assessed as drug recovery into acetonitrile analytes at >1.39 Ci/umol, iv after 60 mins; type: ADME, organism-based; conditions: read-out: Drug uptake
[16] = Stability in sodium phosphate buffer at pH 7.4 after 2 hrs by HPLC; type: physicochemical; conditions: pH 7.4, 2 h
Outline: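 Radioligand held in sodium phosphate buffer (0.15 M, pH 7.4) for 2 h at room temperature; analysed by HPLC.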

[17] = Stability in rat plasma at 3.78 ug/kg, iv after 7.3 mins; type: ADME, organism-based; conditions: 0.00378 mg/kg, read-out: Stability
Blood [18] = test: Drug level in monkey blood assessed as drug distribution in cellular compartment; type: ADME, tissue-based, Macaca mulatta; conditions: rhesus monkey
Outline: (§3)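 Radioligand incubated in vitro with monkey whole blood, then centrifuged; radioactivity counted in the plasma and cell fractions; n = 4.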

[19] = Stability in rat brain assessed as unchanged drug level at 2 uCi upto 60 mins; type: ADME, tissue-based; conditions: read-out: Stability
[20] = Stability in rhesus monkey whole blood assessed as unchanged drug level after 45 mins by HPLC; type: ADME, tissue-based, Macaca mulatta; conditions: read-out: Stability; outline: as §2
[21] = Stability in rat plasma at 3.78 ug/kg, iv after 10.9 mins; type: ADME, organism-based; conditions: 0.00378 mg/kg, read-out: Stability
Plasma [22] = test: Fraction unbound in human plasma; type: ADME, cell-free
Outline: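 Radioligand added to pooled human plasma and ultrafiltered at 5000g through Centrifree units; all filter-unit components counted for radioactivity to give the free fraction; n = 3.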

[23] = Stability in rat brain at 3.78 ug/kg, iv after 95 mins; type: ADME, organism-based; conditions: 0.00378 mg/kg, read-out: Stability
[24] = Drug level in rat brain assessed as unchanged drug level at >1.39 Ci/umol, iv after 60 mins; type: ADME, organism-based; conditions: read-out: Drug uptake
[25] = Drug level in rat urine assessed as unchanged drug level at >1.39 Ci/umol, iv after 60 mins; type: ADME, organism-based; conditions: in vivo, 1 h
Plasma [26] = test: Stability in rat plasma assessed as drug recovery into acetonitrile analytes at 3.78 ug/kg, iv; conditions: 0.00378 mg/kg
Brain [27] = test: Stability in rat brain assessed as drug recovery into acetonitrile analytes at 3.78 ug/kg, iv; type: ADME, organism-based; conditions: in vivo, 0.00378 mg/kg
[28] = Drug level in rat plasma assessed as drug recovery into acetonitrile analytes at >1.39 Ci/umol, iv after 60 mins; type: ADME, organism-based; conditions: read-out: Drug uptake
[29] = Stability in rat brain assessed as drug recovery at 1.36 Ci/umol, iv after 30 mins; type: ADME, organism-based; conditions: read-out: Stability
Outline: (§4)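 Isoflurane-anaesthetised rat at 37 °C given no-carrier-added radioligand i.v. (mass dose 0.85 μg/kg); sacrifice at 30 min. Plasma and brain homogenate (saline plus acetonitrile) extracted into acetonitrile; supernatants analysed by reverse-phase radio-HPLC (C18, MeOH/H2O/Et3N 75:25:0.1); recovery of radioactivity and parent fraction measured.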

[30] = Stability in rat plasma assessed as drug recovery at 1.36 Ci/umol, iv after 30 mins; type: ADME, organism-based; conditions: read-out: Stability; outline: as §4
[31] = Stability in rat plasma at 3.78 ug/kg, iv after 94.3 mins; type: ADME, organism-based; conditions: 0.00378 mg/kg, read-out: Stability
Plasma [32] = test: Drug level in rat plasma assessed as unchanged drug level at >1.39 Ci/umol, iv after 60 mins; type: ADME, organism-based; conditions: in vivo, 1 h
Plasma [33] = test: Drug distribution in monkey plasma; type: ADME, cell-free, Macaca mulatta; conditions: rhesus monkey; outline: as §3

Translocator protein (Homo sapiens, UniProt P30536), sequence (P30536 whole entry): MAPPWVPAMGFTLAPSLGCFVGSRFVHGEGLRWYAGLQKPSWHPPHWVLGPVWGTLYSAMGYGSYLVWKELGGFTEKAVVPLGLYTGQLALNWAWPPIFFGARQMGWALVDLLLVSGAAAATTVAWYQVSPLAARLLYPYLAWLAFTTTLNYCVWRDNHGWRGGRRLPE
Translocator protein (Rattus norvegicus, UniProt P16257), sequence (P16257 whole entry, looked up): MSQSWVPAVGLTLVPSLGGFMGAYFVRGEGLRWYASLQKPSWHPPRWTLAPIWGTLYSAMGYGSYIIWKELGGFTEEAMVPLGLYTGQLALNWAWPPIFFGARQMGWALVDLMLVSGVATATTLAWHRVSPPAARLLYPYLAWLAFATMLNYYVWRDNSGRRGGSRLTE

Work on `COc1ccc(OC)c(CN(C(=O)CF)c2ccccc2Oc2ccccc2)c1` yielded a logD [1] of 4.05, a Ki (Translocator protein [2]) of 0.18 nM and a Ki (Translocator protein [3]) of 0.997 nM. It also gave a Ki [4] of 0.318 nM.

`O=C(C[18F])Nc1ccccc1Oc1ccccc1` gave a Drug uptake (Blood [5]) of 196%, a Stability (Brain [6]) of over 99.9% and a Stability [7] of over 99.9%. The Drug uptake (Brain [8]) was 120%, the Activity (Plasma [9]) was over 99% and the Activity (Brain [10]) was over 99%. It also gave a Drug uptake (Plasma [11]) of 226%.

Compound `COc1ccc(OC)c(CN(C(C)=O)c2cc(F)ccc2Oc2ccccc2)c1` has a Ki (Translocator protein [2]) of 0.0726 nM and a Ki (Translocator protein [3]) of 0.242 nM.

Compound `COc1ccc(OC)c(CN(C(=O)C[18F])c2ccccc2Oc2ccccc2)c1` has an Activity (Brain [12]) of 350%, a remaining at 0.75 h [13] of 97.2% and a recovery at 1 h [14] of 91%. For the same compound, the recovery at 1 h [15] was 80.3%, the Stability [16] was “Stable” and the remaining at 0.121667 h [17] was 44.6%. The Drug uptake (Blood [18]) was 93.4%, the remaining at 1 h [19] was over 99.2% and the remaining at 0.75 h [20] was 95.5%. It also gave a remaining at 0.181667 h [21] of 37.6%, a Fu (Plasma [22]) of 0.7% and a remaining at 95 min [23] of 39.2%. It also gave a remaining at 1 h [24] of 32.6%, a Drug uptake [25] of 0.2% and a Stability (Plasma [26]) of 93%. For the same compound, the Stability (Brain [27]) was 81.8%, the recovery at 1 h [28] was 93.2% and the remaining at 0.5 h [29] was 85.1%. It also gave a remaining at 0.5 h [30] of 92.7%, a remaining at 1.57167 h [31] of 5.7% and a Drug uptake (Plasma [32]) of 14.2%. For the same compound, the Drug uptake (Plasma [33]) was 6.6%.
